Bioassay records deposited in PubChem BioAssay by several laboratories.
HUVEC inhibit – inhibitors of HUVEC proliferation, primary screen, cell-based, 384-well. CellTiter-Glo luminescence, 72 h; stronger effect = lower value. AID 648, 2007. actives 1.1% (n = 86,000). viability, % at 10 µM (by protocol);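 active = viability at or below 30%; inactive = viability above 30%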;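 also: 100% = median luminescence of DMSO-only cell control wells on each plate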
ERa coact pot – enhancers of ERα–SRC-1 coactivator binding, primary screen, biochemical, TR-FRET, ERα LBD, low estradiol; Estrogen receptor (Homo sapiens), P03372; TR-FRET ERalpha-LBD/SRC-Cy5 coactivator binding, 2 h; 100 = basal binding, no effect; actives 1.3% (n = 86,000); AID 639, 2007; coactivator binding (% of control), % at 25.6 µM; in the data active = activity above about 200%;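 also: binding measured in presence of low estradiol as agonist stimulus; 0% = peptide alone without receptor and 100% = receptor with peptide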
Target sequence (P03372 whole entry, looked up, the tested form may be a part): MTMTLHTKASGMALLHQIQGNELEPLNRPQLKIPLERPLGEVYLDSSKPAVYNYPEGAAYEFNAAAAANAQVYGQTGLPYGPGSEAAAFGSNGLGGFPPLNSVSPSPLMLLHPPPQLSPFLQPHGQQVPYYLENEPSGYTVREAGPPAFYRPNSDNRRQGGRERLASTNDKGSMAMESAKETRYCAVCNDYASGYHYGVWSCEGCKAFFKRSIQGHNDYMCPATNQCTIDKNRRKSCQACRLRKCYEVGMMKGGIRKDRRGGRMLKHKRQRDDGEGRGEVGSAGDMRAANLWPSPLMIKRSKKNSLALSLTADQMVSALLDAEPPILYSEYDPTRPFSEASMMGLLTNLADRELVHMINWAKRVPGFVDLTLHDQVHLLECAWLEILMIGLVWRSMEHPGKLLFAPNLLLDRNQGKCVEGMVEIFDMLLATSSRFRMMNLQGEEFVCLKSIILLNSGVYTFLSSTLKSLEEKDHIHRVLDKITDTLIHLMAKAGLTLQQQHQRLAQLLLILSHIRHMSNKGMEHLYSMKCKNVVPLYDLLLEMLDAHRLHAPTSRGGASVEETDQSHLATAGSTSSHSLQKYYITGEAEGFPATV
H69AR inhibit – proliferation blockers of H69AR lung cancer cells, primary screen, cell-based, human, 86K library. viability, % at 10 µM. H69AR lung tumor viability, ATP luminescence, 72 h; stronger effect = lower value. actives 6% (n = 85,000). AID 598, 2007;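 active = viability at or below 40%; inactive = viability above 40%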;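 also: multidrug resistant small cell line overexpressing MRP-1 efflux transporter; 100% = mean luminescence of untreated control wells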
ERa coact inh – ERα–SRC-1 coactivator interaction inhibitors, primary screen, biochemical, TR-FRET, ERα LBD, estradiol-bound. inhibition, % at 25.6 µM. TR-FRET ER-alpha LBD / SRC-1 peptide. actives 1.7% (n = 86,000). Estrogen receptor (Homo sapiens), P03372; in the data active = inhibition above about 50%;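 also: 0% = receptor plus peptide control and 100% = peptide only without receptor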
ERb SRC1 inh – inhibitors of ERβ-SRC1 coactivator interaction, primary screen, biochemical, TR-FRET, ERβ LBD, SRC-1 peptide. TR-FRET ER-beta LBD / SRC1-Cy5 peptide binding; receptor agonist-loaded with 1 µM estradiol. inhibition, % at 25.6 µM. actives 1.3% (n = 86,000);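 active = compounds whose percent inhibition of the receptor-coactivator binding signal exceeds about 50% in the single-dose screen, limit read from the data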;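 also: 0% = receptor plus peptide wells without compound and 100% = peptide-only wells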
Fibroblast inh – antiproliferative effect on LL 47 fibroblasts – human, LL 47 cells, CellTiter-Glo luminescence, primary screen; LL 47 human lung fibroblast viability, ATP luminescence; stronger effect = lower value; viability, % at 10 µM; actives 1.1% (n = 85,000);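 active = viability at or below 50% in the single dose screen; inactive = viability above 50%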;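 also: compound exposure lasted 72 h before the ATP readout; 100% = median luminescence of untreated cell-only wells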
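Signal: luminescent ATP detection, CellTiter-Glo; assay system: LL 47 human lung fibroblasts; input: 1,150 cells/well; incubation: overnight cell rest, 72 h compound treatment at 37 °C; measure: % viability versus median cells-only luminescence; medium: IMEM growth medium with 15% fetal bovine serum; dosing: compound addition at 0.1% DMSO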
An asterisk follows results filed as active; . = no result given; [ ] = another dose, or the depositor's remark. Compounds with a hit are over-represented: about 9.2% of the library has one in this group of screens.

SMILES	HUVEC inhibit	ERa coact pot	H69AR inhibit	ERa coact inh	ERb SRC1 inh	Fibroblast inh
Cc1cc(C(=O)Nc2sc3c(c2C#N)CCC(C(C)(C)C)C3)no1 (configuration not stated)	67	93	23*	-31	-3	89
O=C(CSc1nc2c(c(=O)n1-c1ccc(Br)cc1)SCC2)Nc1nccs1	65	152	36*	59*	25	86
Cc1cc(O)ccc1Nc1nc2ccccc2nc1Nc1ccc(O)cc1C	74	31	77	24	48	89
COc1ccc2nc(SCC(=O)Nc3ccccc3C)[nH]c2c1	110	108	69	-4	-14	103
Cc1cnc(NC(=O)c2cc3c(C)nn(-c4ccccc4)c3s2)s1	64	155	26*	20	12	62
COc1ccc(CCNC(=O)c2c(C)noc2C)cc1	82	106	91	-7	-7	92
CCc1nc(C)cn1S(=O)(=O)c1cc(C)c(OC)c(C)c1C	66	94	89	-5	-2	83
Cc1nc(-c2cccc(NS(=O)(=O)c3ccc4ccccc4c3)c2)cs1	85	66	83	10	8	92
COC(=O)[C@H](CCSC)NC(=O)NCc1ccc(S(N)(=O)=O)cc1	90	118	1.9*	-8	-8	99
c1ccc(COc2ccc(OCCCNC3CCCC3)cc2)cc1	59	98	40*	4	26	76
O=C(CC(=O)N1CCN(c2ccccn2)CC1)Nc1ccc2nc3n(c(=O)c2c1)CCCCC3	104	89	107	5	3	91
FC(F)(F)c1nnc2ccc(-n3ccnc3)nn12	108	98	101	-1	-13	97
N#Cc1c(-c2ccccc2)cc(C2CC2)nc1N	68	101	84	1	-6	93
Oc1c(C(Nc2nc3ccccc3s2)c2ccco2)ccc2cccnc12 (configuration not stated)	4.5*	105	44	0	3	17*
CCN(CC)S(=O)(=O)c1ccc2oc(C(=O)NCc3ccc(C)cc3)c(C)c2c1	85	94	38*	3	7	88
N#Cc1ccc(-c2cccnc2)nc1SCC(=O)Nc1sc2c(c1C#N)CCC2	38	53	101	85*	66*	31*
O=C(OCCNC(=O)c1ccc2ccccc2n1)c1ccc(F)cc1	103	87	109	-3	-1	102
CCc1ccc(NC(=O)CCn2ccnc2C)cc1	87	109	96	-9	-14	92
O=S1(=O)N=C(Nc2ccc(O)c(CN3CCCCC3)c2)c2ccccc21	100	117	33*	3	6	.
O=C(CSc1nnc(-c2ccc(F)cc2)o1)c1ccc2c(c1)OCCO2	97	152	92	30	23	97
Cc1ccc(-c2nc(NC(=O)CSc3nnc4scc(-c5ccccc5)n34)ns2)cc1	105	203*[fluorescence artefact?]	77	24	-4	102
Cc1ccc(-n2c(=O)c(C#N)cc3c(=O)n4cccc(C)c4nc32)cc1	81	140	84	62*	52*	94
O=C(Nc1nnc(CCN2CCOCC2)s1)C1CCCCC1	81	102	90	1	0	103
CN1CCN(CCCNC(=O)c2cc3c(-c4ccc(Cl)cc4)nn(C)c3s2)CC1	1.9*	135	4.5*	-6	-10	14*
CC(C)COC(=O)c1cccc2c1-c1ccccc1/C2=N\O	43	81	41	-7	-5	98
COc1ccc(OC)c(NC(=O)NC2(C(F)(F)F)Oc3ccccc3O2)c1	69	111	13*	2	23	95
Cc1nc2sccn2c1P(c1c(C)nc2sccn12)c1c(C)nc2sccn12	92	110	77	-7	-4	95
Cc1onc(-c2ccccc2Cl)c1C(=O)NCc1ccco1	81	41	89	86*[fluorescence artefact?]	54*	97
